Test results as given in ChEMBL document CHEMBL3585285, “Amino Acid Thioester Derivatives: A Highly Promising Scaffold for the Development of Metallo-β-lactamase L1 Inhibitors” (ACS Med Chem Lett, 2015).
Values after ≈ are worked out from the molar mass of the structure shown. Values belong to the compound of their own block, whether it stands above or below them. Active and inactive are the calls of the source. The rule behind the calls is not given here.

Experiments:
[1] = test system: Aeromonas veronii bv. sobria; assay: Inhibition of Aeromonas veronii bv. sobria ImiS overexpressed in Escherichia coli BL21 (DE3) assessed as imipenem MIC at 16 ug/ml after 12 hrs by macrodilution broth method
In short: (§1)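 MICs of antibiotic were measured with and without inhibitor at a final 16 μg/mL in E. coli BL21(DE3) carrying pMSZ02-CcrA, pET26b-NDM-1, pET26b-ImiS or pET26b-L1, plus plasmid-free BL21(DE3) as a control. Cefazolin was the antibiotic for the CcrA, NDM-1 and L1 strains; imipenem was used for the ImiS strain.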

[2] = Inhibition of NDM1 (unknown origin) overexpressed in Escherichia coli BL21 (DE3) using cefazolin as substrate incubated for 30 mins prior to testing by UV spectrophotometric analysis
In short: (§2)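 Each enzyme (CcrA or NDM-1) was assayed on cefazolin hydrolysis followed at 262 nm. Initial rates were measured in triplicate with or without inhibitor and averaged. IC50 is the concentration causing 50% loss of activity.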

Escherichia coli [3] = assay: Antibacterial activity against Escherichia coli assessed as cefazolin MIC after 12 hrs by macrodilution broth method (reference value: 64 ug/ml); type: functional
Beta-lactamase L1 [4] = target: T1, Beta-lactamase L1 (Stenotrophomonas maltophilia, UniProt P52700); assay: Inhibition of Stenotrophomonas maltophilia L1 overexpressed in Escherichia coli BL21 (DE3) using cefazolin as substrate incubated for 30 mins prior to testing by UV spectrophotometric analysis
[5] = target: Metallo-beta-lactamase type 2 (Bacteroides fragilis) (UniProt P25910); assay: Inhibition of Bacteroides fragilis CcrA overexpressed in Escherichia coli BL21 (DE3) using cefazolin as substrate up to 5 uM incubated for 30 mins prior to testing by UV spectrophotometric analysis; in short: as §2
[6] = target: Beta-lactamase L1 (Stenotrophomonas maltophilia) (UniProt P52700); assay: Inhibition of Stenotrophomonas maltophilia L1 overexpressed in Escherichia coli BL21 (DE3) assessed as cefazolin MIC at 16 ug/ml after 12 hrs by macrodilution broth method; in short: as §1
Beta-lactamase L1 [7] = target: T1, Beta-lactamase L1; assay: Mixed-type inhibition of Stenotrophomonas maltophilia L1 overexpressed in Escherichia coli BL21 (DE3) using cefazolin as substrate incubated for 30 mins prior to testing by Lineweaver-Burk plot analysis
[8] = target: Beta-lactamase L1 (Stenotrophomonas maltophilia) (UniProt P52700); assay: Inhibition of Stenotrophomonas maltophilia L1 overexpressed in Escherichia coli BL21 (DE3) assessed as reduction of cefazolin MIC at 16 ug/ml after 12 hrs by macrodilution broth method relative to cefazolin-treated control; in short: as §1
[9] = Inhibition of Aeromonas veronii bv. sobria ImiS overexpressed in Escherichia coli BL21 (DE3) using imipenem as substrate incubated for 30 mins prior to testing by UV spectrophotometric analysis
In short: (§3)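 ImiS activity measured as imipenem hydrolysis monitored at 300 nm. Initial rates were taken with and without inhibitor, each in triplicate and averaged. IC50 is the inhibitor concentration giving a 50% drop in enzyme activity.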

Escherichia coli [10] = assay: Antibacterial activity against Escherichia coli assessed as imipenem MIC after 12 hrs by macrodilution broth method (reference value: 0.5 ug/ml); type: functional
[11] = Inhibition of NDM1 (unknown origin) overexpressed in Escherichia coli BL21 (DE3) assessed as cefazolin MIC at 16 ug/ml after 12 hrs by macrodilution broth method; in short: as §1
[12] = target: Metallo-beta-lactamase type 2 (Bacteroides fragilis) (UniProt P25910); assay: Inhibition of Bacteroides fragilis CcrA overexpressed in Escherichia coli BL21 (DE3) assessed as cefazolin MIC at 16 ug/ml after 12 hrs by macrodilution broth method; in short: as §1
[13] = test system: Aeromonas veronii bv. sobria; assay: Inhibition of Aeromonas veronii bv. sobria ImiS overexpressed in Escherichia coli BL21 (DE3) using imipenem as substrate up to 5 uM incubated for 30 mins prior to testing by UV spectrophotometric analysis; in short: as §3
[14] = target: Metallo-beta-lactamase type 2 (Bacteroides fragilis, UniProt P25910); assay: Inhibition of Bacteroides fragilis CcrA overexpressed in Escherichia coli BL21 (DE3) using cefazolin as substrate incubated for 30 mins prior to testing by UV spectrophotometric analysis; in short: as §2
Escherichia coli [15] = assay: Antibacterial activity against Escherichia coli after 12 hrs by macrodilution broth method; type: functional

Sequence of Metallo-beta-lactamase type 2 (Bacteroides fragilis) (P25910 whole entry): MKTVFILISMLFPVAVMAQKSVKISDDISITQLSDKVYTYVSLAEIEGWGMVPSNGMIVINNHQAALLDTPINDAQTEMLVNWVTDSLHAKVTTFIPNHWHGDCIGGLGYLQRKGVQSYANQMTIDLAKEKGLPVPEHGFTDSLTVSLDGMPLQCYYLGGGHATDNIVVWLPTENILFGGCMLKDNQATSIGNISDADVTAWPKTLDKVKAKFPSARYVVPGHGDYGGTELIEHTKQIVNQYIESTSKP
Sequence of Beta-lactamase L1 (Stenotrophomonas maltophilia) (P52700 34-290 limits assumed): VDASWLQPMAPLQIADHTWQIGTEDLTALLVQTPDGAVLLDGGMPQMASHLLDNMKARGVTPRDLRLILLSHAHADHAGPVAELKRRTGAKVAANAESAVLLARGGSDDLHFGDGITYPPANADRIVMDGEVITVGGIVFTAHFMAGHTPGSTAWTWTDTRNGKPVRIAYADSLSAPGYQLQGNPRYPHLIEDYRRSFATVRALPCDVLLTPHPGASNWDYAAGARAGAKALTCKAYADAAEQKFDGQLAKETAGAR
T1 sequence (P52700 whole entry): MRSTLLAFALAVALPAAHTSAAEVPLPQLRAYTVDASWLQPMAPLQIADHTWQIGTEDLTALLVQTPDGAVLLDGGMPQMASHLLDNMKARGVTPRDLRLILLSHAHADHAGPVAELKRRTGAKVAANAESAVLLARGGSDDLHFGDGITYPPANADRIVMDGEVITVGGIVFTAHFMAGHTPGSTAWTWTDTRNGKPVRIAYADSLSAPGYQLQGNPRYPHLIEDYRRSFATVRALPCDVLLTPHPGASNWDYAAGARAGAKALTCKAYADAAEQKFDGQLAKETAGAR
Sequence of Metallo-beta-lactamase type 2 (P25910 whole entry): as the sequence (P25910 whole entry) above

Structure (SMILES): C[C@H](NC(=O)Cc1cccs1)C(=O)SCC(=O)O
MIC [1]: 1 µg/mL
IC50 [2]: 95.7 µM
MIC (Escherichia coli [3]): > 64 µg/mL
IC50 (Beta-lactamase L1 [4]): 0.91 µM
inhibition [5]: inactive
MIC [6]: 2 µg/mL
Ki (Beta-lactamase L1 [7]): 0.41 µM
fold change (FC) [8]: 4
IC50 [9]: 46.3 µM
MIC (Escherichia coli [10]): 0.5 µg/mL
MIC [11]: 4 µg/mL
MIC [12]: 4 µg/mL

Structure (SMILES): O=C(O)CSC(=O)[C@H](CO)NC(=O)Cc1cccs1
MIC [1]: 1 µg/mL
MIC (Escherichia coli [3]): 64 µg/mL
IC50 (Beta-lactamase L1 [4]): 1.49 µM
inhibition [5]: inactive
MIC [6]: 4 µg/mL
Ki (Beta-lactamase L1 [7]): 0.17 µM
fold change (FC) [8]: 2
IC50 [9]: 60.1 µM
MIC (Escherichia coli [10]): 0.5 µg/mL
MIC [11]: 8 µg/mL
MIC [12]: 4 µg/mL

Structure (SMILES): O=C(O)CSC(=O)[C@H](CCCCNC(=O)Cc1cccs1)NC(=O)Cc1cccs1
inhibition [13]: inactive
MIC [1]: 2 µg/mL
MIC (Escherichia coli [3]): 64 µg/mL
IC50 (Beta-lactamase L1 [4]): 1.08 µM
inhibition [5]: inactive
MIC [6]: 4 µg/mL
Ki (Beta-lactamase L1 [7]): 0.19 µM
fold change (FC) [8]: 2
MIC (Escherichia coli [10]): 0.5 µg/mL
MIC [11]: 4 µg/mL
MIC [12]: 4 µg/mL

Structure (SMILES): CSCC[C@H](NC(=O)Cc1cccs1)C(=O)SCC(=O)O
MIC [1]: 1 µg/mL
MIC (Escherichia coli [3]): > 64 µg/mL
IC50 (Beta-lactamase L1 [4]): 0.018 µM
MIC [6]: 2 µg/mL
Ki (Beta-lactamase L1 [7]): 0.11 µM
fold change (FC) [8]: 4
IC50 [9]: 13.3 µM
MIC (Escherichia coli [10]): 0.5 µg/mL
MIC [11]: 8 µg/mL
IC50 [14]: 123 µM
MIC [12]: 4 µg/mL

Structure (SMILES): CC(C)C[C@H](NC(=O)Cc1cccs1)C(=O)SCC(=O)O
MIC [1]: 1 µg/mL
IC50 [2]: 28.5 µM
MIC (Escherichia coli [3]): 64 µg/mL
IC50 (Beta-lactamase L1 [4]): 0.069 µM
inhibition [5]: inactive
MIC [6]: 2 µg/mL
Ki (Beta-lactamase L1 [7]): 0.21 µM
fold change (FC) [8]: 4
IC50 [9]: 3.6 µM
MIC (Escherichia coli [10]): 0.5 µg/mL
MIC [11]: 4 µg/mL
MIC [12]: 4 µg/mL

Structure (SMILES): O=C(O)CSC(=O)CNC(=O)Cc1cccs1
MIC [1]: 1 µg/mL
IC50 [2]: 28.7 µM
MIC (Escherichia coli [3]): 64 µg/mL
IC50 (Beta-lactamase L1 [4]): 0.84 µM
inhibition [5]: inactive
MIC [6]: 4 µg/mL
Ki (Beta-lactamase L1 [7]): 0.28 µM
fold change (FC) [8]: 2
IC50 [9]: 61.5 µM
MIC (Escherichia coli [10]): 0.5 µg/mL
MIC [11]: 4 µg/mL
MIC [12]: 4 µg/mL

MIC (Escherichia coli [15]): 64 µg/mL (≈ 141 µM)
Structure (SMILES): Cc1nnc(SCC2=C(C(=O)O)N3C(=O)[C@@H](NC(=O)Cn4cnnn4)[C@H]3SC2)s1 [CEFAZOLIN]

Structure (SMILES): CC(C)[C@H](NC(=O)Cc1cccs1)C(=O)SCC(=O)O
MIC [1]: 1 µg/mL
IC50 [2]: 12.4 µM
MIC (Escherichia coli [3]): > 64 µg/mL
IC50 (Beta-lactamase L1 [4]): 0.45 µM
MIC [6]: 4 µg/mL
Ki (Beta-lactamase L1 [7]): 0.28 µM
fold change (FC) [8]: 2
IC50 [9]: 18.9 µM
MIC (Escherichia coli [10]): 0.5 µg/mL
MIC [11]: 4 µg/mL
IC50 [14]: 38.5 µM
MIC [12]: 4 µg/mL

Structure (SMILES): O=C(O)CSC(=O)[C@H](Cc1c[nH]c2ccccc12)NC(=O)Cc1cccs1
inhibition [13]: inactive
MIC [1]: 2 µg/mL
MIC (Escherichia coli [3]): 64 µg/mL
IC50 (Beta-lactamase L1 [4]): 0.29 µM
inhibition [5]: inactive
MIC [6]: 2 µg/mL
Ki (Beta-lactamase L1 [7]): 0.17 µM
fold change (FC) [8]: 4
MIC (Escherichia coli [10]): 0.5 µg/mL
MIC [11]: 8 µg/mL
MIC [12]: 4 µg/mL

Structure (SMILES): O=C(O)CSC(=O)[C@@H]1CCCN1C(=O)Cc1cccs1
inhibition [13]: inactive
MIC [1]: 2 µg/mL
MIC (Escherichia coli [3]): 64 µg/mL
IC50 (Beta-lactamase L1 [4]): 0.45 µM
inhibition [5]: inactive
MIC [6]: 2 µg/mL
Ki (Beta-lactamase L1 [7]): 0.87 µM
fold change (FC) [8]: 4
MIC (Escherichia coli [10]): 0.5 µg/mL
MIC [11]: 8 µg/mL
MIC [12]: 4 µg/mL

Structure (SMILES): O=C(O)CSC(=O)[C@H](Cc1ccccc1)NC(=O)Cc1cccs1
MIC [1]: 1 µg/mL
IC50 [2]: 36.3 µM
MIC (Escherichia coli [3]): 64 µg/mL
IC50 (Beta-lactamase L1 [4]): 2.9 µM
inhibition [5]: inactive
MIC [6]: 4 µg/mL
Ki (Beta-lactamase L1 [7]): 0.95 µM
fold change (FC) [8]: 2
IC50 [9]: 65.4 µM
MIC (Escherichia coli [10]): 0.5 µg/mL
MIC [11]: 8 µg/mL
MIC [12]: 4 µg/mL

Structure (SMILES): C[C@@H](O)[C@H]1C(=O)N2C(C(=O)O)=C(SCCNC=N)C[C@H]12 [IMIPENEM ANHYDROUS]
MIC (Escherichia coli [15]): 0.5 µg/mL (≈ 1.67 µM)
